Experimental data published in ChEMBL document CHEMBL1134792, “Antimitotic antitumor agents: synthesis, structure-activity relationships, and biological characterization of N-aryl-N'-(2-chloroethyl)ureas as new selective alkylating agents” (J Med Chem, 2001).
Active and inactive are the calls of the source. The rule behind the calls is not given here.

Assays:
CHO [1] = assay: Dose required to inhibit cell growth was determined against CHO cell line; Not active represents IC50 >400 uM; type: functional, cell-based; details: Cricetulus griseus
In short: (§1)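 Alamar Blue growth-inhibition assay. Cells ((1–5) × 10³ per well) were preincubated for 24 h, then exposed to increasing drug concentrations for 72 h at 37 °C. Alamar Blue (20%) was added and fluorescence read at ex 485 / em 590 nm. IC50 is the dose inhibiting growth by 50%. Means of ≥3 independent determinations.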

HT-29 [2] = assay: Dose required to inhibit cell growth was determined against HT-29 cell line of human adenocarcinoma; type: functional, cell-based
In short: (§2)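 Alamar Blue growth assay. (1–5) × 10^3 cells per well preincubated 24 h, then exposed to increasing drug concentrations for 72 h at 37 °C. Medium replaced with PBS containing 20% Alamar Blue, fluorescence read at 485/590 nm. IC50 is the dose inhibiting growth by 50%.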

K562 [3] = assay: Dose required to inhibit cell growth was determined against K562 cell line of chronic myelogenous leukemia; type: functional, cell-based; details: Homo sapiens; in short: as §2
MDA-MB-231 [4] = assay: Dose required to inhibit cell growth was determined against MDA-MB-231 cell line of human non-hormone dependent breast carcinoma; Not active represents IC50 >400 uM; type: functional, cell-based; in short: as §1
MDA-MB-231 [5] = assay: Beta tubulin alkylation activity in MDA-MB-231 cells; not determined; type: functional, Homo sapiens
In short: (§3)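 MDA-MB-231 cells (~5 × 10^6), exponentially growing, exposed to 30 μM compound for 24 h at 37 °C. Lysed in Laemmli buffer, run on 10% SDS-PAGE, immunoblotted with anti-β-tubulin (TUB 2.1, 1:500) and peroxidase anti-mouse secondary, ECL detection. Normal and alkylated band densities integrated to give % alkylated β-tubulin. Representative of three experiments.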

[6] = Alkylating activity using 4-(4-nitrobenzyl)-pyridine(NBP) colorimetric assay
CHO [7] = assay: Dose required to inhibit cell growth was determined against CHO cell line; type: functional, cell-based; details: Cricetulus griseus; in short: as §2
[8] = molecular target: T1, Glutathione reductase, mitochondrial (Homo sapiens) (UniProt P00390); assay: Glutathione reductase activity was measured after incubation with a conc. of 500 uM; type: functional
T1 sequence (whole entry): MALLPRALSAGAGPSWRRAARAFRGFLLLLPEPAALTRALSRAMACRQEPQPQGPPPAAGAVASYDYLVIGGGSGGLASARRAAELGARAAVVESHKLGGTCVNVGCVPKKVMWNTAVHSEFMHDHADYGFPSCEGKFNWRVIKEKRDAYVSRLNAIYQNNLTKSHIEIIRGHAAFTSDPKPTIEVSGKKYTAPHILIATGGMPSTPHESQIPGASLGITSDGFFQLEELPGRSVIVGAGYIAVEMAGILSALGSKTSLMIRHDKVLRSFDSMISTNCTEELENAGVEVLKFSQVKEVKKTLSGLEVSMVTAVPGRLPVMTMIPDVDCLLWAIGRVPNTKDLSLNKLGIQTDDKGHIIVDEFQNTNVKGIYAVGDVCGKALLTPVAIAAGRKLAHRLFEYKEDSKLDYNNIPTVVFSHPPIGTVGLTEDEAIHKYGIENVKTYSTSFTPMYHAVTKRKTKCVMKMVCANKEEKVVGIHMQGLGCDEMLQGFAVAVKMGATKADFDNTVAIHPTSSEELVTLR
In short: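 Purified glutathione reductase (0.016 U/mL) with 100 µM NADPH, 1 mM EDTA, 1 mg/mL BSA and 500 µM drug (from 2% ethanol solution) in 0.1 M phosphate pH 7.4, preincubated 60 min at 30 °C. GSSG was then added for 60 min at 30 °C. Activity is the […] over 3 min, as % of no-drug control, in triplicate.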

L1210 = assay: Dose required to inhibit cell growth was determined against L1210 cell line of murine lymphocytotic leukemia; type: functional, cell-based; details: Mus musculus; in short: as §2
MDA-MB-231 [9] = assay: Beta tubulin alkylation activity in MDA-MB-231 cells; type: functional, Homo sapiens; parameters: concentration or dose not given beside the values; in short: as §3
MDA-MB-231 [10] = assay: DNA damages caused in MDA-MB-231 cells after 2 hr compound exposure to 400 uM concentration; type: functional, Homo sapiens
In short: (§4)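 Growing MDA-MB-231 cells held 2 h at 37 °C in medium with or without 400 μM compound. Cells washed in cold PBS and lysed in Tris/SDS/EDTA/deferoxamine/proteinase K buffer. DNA isolated by salting out, then 3'-end labeled by T4 DNA polymerase nucleotide exchange. Incorporated radioactivity measured by dot filtration, expressed as dCps exchanged/ng DNA. Means ± SD, ≥3 determinations.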

MDA-MB-231 [11] = assay: Dose required to inhibit cell growth was determined against MDA-MB-231 cell line of human non-hormone dependent breast carcinoma; type: functional, cell-based; in short: as §2
LoVo [12] = assay: Dose to inhibit cell growth determined against LoVo cell line of human adenocarcinoma; type: functional, cell-based; in short: as §2
P388 [13] = assay: Dose required to inhibit cell growth was determined against P388D1 cell line of murine lymphocytotic leukemia; type: functional, cell-based; details: Mus musculus; in short: as §2
[14] = Alkylating activity by using 4-(4-nitrobenzyl)-pyridine (NBP) colorimetric assay
In short: (§5)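 NBP colorimetric assay. Drug at 400 nmol/mL in ethanol was mixed with 10% NBP in ethanol and 50 mM sodium acetate pH 4.3, then heated at 80 °C for 60, 90, 120 or 150 min. Samples were chilled and basified with KOH/ethanol, and A570 was read against a drug-free blank. The alkylation rate (A570/min) is the slope of a linear regression of absorbance vs time. Mean ± SD of ≥3 independent experiments.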

[15] = Glutathione activity was measured after incubation with a conc. of 500 uM
In short: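 Cell-free thiol assay. GSH 500 µM with 1 mM EDTA and 500 µM drug (from 2% ethanol solution) in 0.1 M phosphate buffer pH 7.4, 60 min at room temperature. DTNB (0.133 mM) was then added and A412 read. Reported as % of no-drug control, in triplicate.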

MDA-MB-231 [16] = assay: (§6) DNA damages caused in MDA-MB-231 cells after 2 hr exposure to a concentration of 400 uM; type: functional, Homo sapiens; in short: as §4
K562 [17] = assay: Dose required to inhibit cell growth was determined against K562 cell line of chronic myelogenous leukemia; Not active represents IC50 >400 uM; type: functional, cell-based; details: Homo sapiens; in short: as §1
HT-29 [18] = assay: Dose required to inhibit cell growth was determined against HT-29 cell line of human adenocarcinoma; NA= Not active represents IC50 >400 uM; type: functional, cell-based; in short: as §1
MDA-MB-231 [19] = assay: Dose required to inhibit cell growth was determined against MDA-MB-231 cell line of human non-hormone dependent breast carcinoma; NA= Not active represents IC50 >400 uM; type: functional, cell-based; in short: as §1
LoVo [20] = assay: Dose required to inhibit cell growth was determined against LoVo cell line of human adenocarcinoma; NA= Not active represents IC50 >400 uM; type: functional, cell-based; in short: as §1
P388 [21] = assay: Dose required to inhibit cell growth was determined against P388D1 cell line of murine lymphocytotic leukemia; NA= Not active represents IC50 >400 uM; type: functional, cell-based; details: Mus musculus; in short: as §1
HT-29 [22] = assay: Dose required to inhibit cell growth was determined against HT-29 cell line of human adenocarcinoma; Not active represents IC50 >400 uM; type: functional, cell-based; in short: as §1
MDA-MB-231 [23] = assay: as §6; type: functional; in short: as §4
[24] = Alkylating activity by using 4-(4-nitrobenzyl)-pyridine(NBP) colorimetric assay; in short: as §5
LoVo [25] = assay: Dose required to inhibit cell growth was determined against LoVo cell line a human colon adenocarcinoma; NA= Not active represents IC50 >400 uM; type: functional, cell-based; in short: as §1
CHO [26] = assay: Dose required to inhibit cell growth was determined against CHO cell line; NA= Not active represents IC50 >400 uM; type: functional, cell-based; details: Cricetulus griseus; in short: as §1

| Structure (SMILES) | NA (CHO [1]) | IC50 (HT-29 [2]) | IC50 (K562 [3]) | NA (MDA-MB-231 [4]) | IC50 (CHO [7]) | IC50 (L1210) | Activity (MDA-MB-231 [9]) | IC50 (MDA-MB-231 [11]) | IC50 (LoVo [12]) | IC50 (P388 [13]) | further results |
| --- | --- | --- | --- | --- | --- | --- | --- | --- | --- | --- | --- |
| CCNC(=O)Nc1ccc(C(C)(C)C)cc1 | inactive | 83 µM | 84 µM | inactive | – | – | – | – | – | – | Activity (MDA-MB-231 [5]): 0; Activity [6]: 0.07 |
| O=C(NCCCl)Nc1ccc(I)cc1 | – | 3.9 µM | 2.1 µM | – | 4.8 µM | 3.8 µM | 44% | 5.7 µM | 5.4 µM | 5.4 µM | Activity [8]: 98%; DNA damage (MDA-MB-231 [10]): 2.66 10e7 exchanged dCps (ng of DNA); Activity [14]: 3.1 A570 min-1; Activity [15]: 100% |
| O=C(NCCCl)Nc1ccc2ccccc2c1 | – | 5.5 µM | 3 µM | – | 7.2 µM | 3 µM | 47% | 6.1 µM | 6.2 µM | 5.3 µM | DNA damage (MDA-MB-231 [16]): 1.89 10e7 exchanged dCps (ng of DNA) |
| CNC(=O)Nc1ccc(C(C)(C)C)cc1 | inactive | 196 µM | – | inactive | – | 80 µM | – | – | – | – | NA (K562 [17]): inactive |
| O=C(NCCCl)Nc1cccc2c1CCCC2 | – | – | 76 µM | – | 56 µM | 55 µM | – | – | – | – | NA (HT-29 [18]): inactive; NA (MDA-MB-231 [19]): inactive; NA (LoVo [20]): inactive; NA (P388 [21]): inactive |
| O=C(O)CCCc1ccc(N(CCCl)CCCl)cc1 [CHLORAMBUCIL] | – | > 100 µM | 11 µM | – | 30 µM | 3 µM | – | 80 µM | 9 µM | 7 µM | DNA damage (MDA-MB-231 [16]): 12.7 10e7 exchanged dCps (ng of DNA); Activity [14]: 39 A570 min-1 |
| O=NN(CCCl)C(=O)NCCCl [CARMUSTINE] | – | 17 µM | 9 µM | – | 8.2 µM | 4.5 µM | – | 7.4 µM | – | 5.9 µM | Activity [8]: 20%; DNA damage (MDA-MB-231 [16]): 19.9 10e7 exchanged dCps (ng of DNA); Activity [15]: 50% |
| CCC(C)c1ccc(NC(=O)NC)cc1 (configuration not stated) | inactive | – | 142 µM | inactive | – | 62 µM | – | – | – | – | NA (HT-29 [22]): inactive |
| O=C(NCCCl)Nc1ccc2c(c1)CCC2 | – | 10 µM | 5.5 µM | – | 10 µM | 5 µM | 43% | 10 µM | 5.1 µM | 7.3 µM | DNA damage (MDA-MB-231 [23]): 2.37 10e7 exchanged dCps (ng of DNA); Activity [24]: 3.5 A570 min-1 |
| CNC(=O)Nc1ccc(C(C)C)cc1 | inactive | – | 198 µM | inactive | – | 135 µM | – | – | – | – | NA (HT-29 [22]): inactive |
| O=C(NCCCl)Nc1ccccc1 | – | > 100 µM | > 100 µM | – | – | 57 µM | 0% | 140 µM | – | – | NA (LoVo [25]): inactive; NA (P388 [21]): inactive |
| Cc1cc(C)nc(NC(=O)NCCCl)c1 | – | – | 113 µM | – | – | 144 µM | – | 50 µM | – | – | NA (CHO [26]): inactive; NA (LoVo [20]): inactive; NA (P388 [21]): inactive |
| CCNC(=O)Nc1ccc(C(C)C)cc1 | inactive | – | 142 µM | inactive | – | 35 µM | – | – | – | – | NA (HT-29 [22]): inactive |
| CCCCCc1ccc(NC(=O)NCCCl)cc1 | – | 12 µM | 6.1 µM | – | 13 µM | 5.4 µM | 40% | 12 µM | 5.2 µM | 7.3 µM | Activity [8]: 99%; DNA damage (MDA-MB-231 [10]): 1.93 10e7 exchanged dCps (ng of DNA); Activity [24]: 2.9 A570 min-1; Activity [15]: 100% |
